Assay results: ChEMBL document CHEMBL4371012, “Development of Macrocyclic Peptides Containing Epoxyketone with Oral Availability as Proteasome Inhibitors” (J Med Chem, 2018)
Calls of active or inactive are those of the source. The rule behind the calls is not given here.

How the values were obtained:
[1] = Cmax in ICR mouse at 30 mg/kg, po via gavage by LC-MS/MS analysis; assay type: ADME, organism-based; parameters: dose 30 mg/kg, route oral; details: in vivo
[2] = Tmax in ICR mouse at 30 mg/kg, po via gavage by LC-MS/MS analysis; assay type: ADME, organism-based; details: in vivo
[3] = tested on: RPMI-8226; assay: Antiproliferative activity against human RPMI8226 cells after 72 hrs by MTS assay; assay type: functional, cell-based; details: RPMI-8226, 72 h
[4] = tested on: MM1.S; assay: Antiproliferative activity against human MM1S cells after 72 hrs by MTS assay; assay type: functional, cell-based
[5] = tested on: MV4-11; assay: Antiproliferative activity against human MV4-11 cells after 72 hrs by MTS assay; assay type: functional, cell-based; details: MV4-11, 72 h
[6] = target: T1, Proteasome Macropain subunit MB1 (Homo sapiens, UniProt P28074); assay: Inhibition of human 20S proteasome chymotrypsin-like activity using Suc-Leu-Leu-Val-Tyr-AMC as substrate pretreated for 15 mins followed by substrate addition by fluorescence assay
T1 sequence (P28074 whole entry): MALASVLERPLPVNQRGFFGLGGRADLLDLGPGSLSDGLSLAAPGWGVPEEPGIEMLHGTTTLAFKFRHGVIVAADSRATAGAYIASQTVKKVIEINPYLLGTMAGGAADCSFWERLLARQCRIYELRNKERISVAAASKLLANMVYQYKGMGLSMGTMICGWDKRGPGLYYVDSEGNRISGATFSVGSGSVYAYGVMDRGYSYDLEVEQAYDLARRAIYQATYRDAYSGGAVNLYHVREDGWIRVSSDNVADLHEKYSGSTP

[7] = Metabolic stability in mouse liver microsomes assessed as parent compound remaining at 100 uM after 30 mins by LC-MS/MS analysis; assay type: ADME, Microsome; details: read-out: Stability
Summary of the method: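 After the microsomal incubation, the clear supernatant was analysed by ESI LC-MS. The read-out was the relative peak area of each parent compound.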

[8] = AUC (0 to t) in ICR mouse at 30 mg/kg, po via gavage after 1 hr by LC-MS/MS analysis; assay type: ADME, organism-based; parameters: time < 1 hr, dose 30 mg/kg, route oral; details: in vivo
[9] = tested on: Mus musculus; assay: In vivo inhibition of 20S proteasome chymotrypsin-like activity in Balb/c mouse blood at 30 mg/kg, po measured at 2 to 24 hrs post dose using LLVY-AMC as substrate by fluorescence assay; assay type: functional, organism-based
Summary of the method: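 BALB/c mice dosed orally in 0.5% CMC-Na vehicle. Blood was sampled at 2 and 24 h after dosing for proteasome chymotrypsin-like activity.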

Cmax [1]: 92 ng/mL
Tmax [2]: 13.2 min
IC50 [3]: 3 nM
IC50 [4]: 1 nM
IC50 [5]: 3 nM
IC50 [6]: 14 nM
remaining at 0.5 h, 100 µM [7]: 92%
AUC(0-t) at 1 h [8]: 58 ng·h/mL
Structure (SMILES): COC[C@@H]1NC(=O)c2nccn2CCCCCCOC[C@@H](C(=O)N[C@@H](Cc2ccccc2)C(=O)[C@@]2(C)CO2)NC1=O
inhibition [9]: Active
